Assay results taken from ChEMBL document CHEMBL1135775 (J Med Chem, 2002).
pIC50, pKi: −log10 of the molar value. Several values for one entry are separate records, joined by “and”; a condition that tells them apart may be missing. Equal entries are not always repeated.

Assays:
[1] = biological target: T1, Sodium-dependent noradrenaline transporter (Homo sapiens, UniProt P23975); experiment: Inhibition of NE uptake in HEK cells expressing human noradrenaline transporter (hNET); assay type: functional, cell-based, HEK293
T1 sequence (P23975 whole entry): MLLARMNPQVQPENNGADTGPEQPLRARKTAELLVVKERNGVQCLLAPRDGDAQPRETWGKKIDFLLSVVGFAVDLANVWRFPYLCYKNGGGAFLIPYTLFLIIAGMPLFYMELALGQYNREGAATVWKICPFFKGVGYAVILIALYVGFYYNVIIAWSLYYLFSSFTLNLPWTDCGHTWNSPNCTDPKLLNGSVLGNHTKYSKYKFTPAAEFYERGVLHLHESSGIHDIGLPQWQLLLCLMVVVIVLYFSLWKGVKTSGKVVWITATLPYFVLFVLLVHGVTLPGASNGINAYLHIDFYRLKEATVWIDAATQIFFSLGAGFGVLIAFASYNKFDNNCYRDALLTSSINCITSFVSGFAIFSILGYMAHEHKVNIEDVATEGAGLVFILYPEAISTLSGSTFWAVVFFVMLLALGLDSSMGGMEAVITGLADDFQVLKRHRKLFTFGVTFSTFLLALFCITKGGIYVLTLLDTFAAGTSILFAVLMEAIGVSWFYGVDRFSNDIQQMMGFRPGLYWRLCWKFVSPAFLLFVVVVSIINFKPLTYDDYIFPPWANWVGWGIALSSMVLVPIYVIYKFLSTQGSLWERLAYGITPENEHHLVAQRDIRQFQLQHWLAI

[2] = biological target: T2, Sodium-dependent serotonin transporter (Homo sapiens, UniProt P31645); experiment: Inhibition of 5-HT uptake in HEK cells expressing human serotonin transporter (hSERT); assay type: functional, cell-based, HEK293
T2 sequence (P31645 whole entry): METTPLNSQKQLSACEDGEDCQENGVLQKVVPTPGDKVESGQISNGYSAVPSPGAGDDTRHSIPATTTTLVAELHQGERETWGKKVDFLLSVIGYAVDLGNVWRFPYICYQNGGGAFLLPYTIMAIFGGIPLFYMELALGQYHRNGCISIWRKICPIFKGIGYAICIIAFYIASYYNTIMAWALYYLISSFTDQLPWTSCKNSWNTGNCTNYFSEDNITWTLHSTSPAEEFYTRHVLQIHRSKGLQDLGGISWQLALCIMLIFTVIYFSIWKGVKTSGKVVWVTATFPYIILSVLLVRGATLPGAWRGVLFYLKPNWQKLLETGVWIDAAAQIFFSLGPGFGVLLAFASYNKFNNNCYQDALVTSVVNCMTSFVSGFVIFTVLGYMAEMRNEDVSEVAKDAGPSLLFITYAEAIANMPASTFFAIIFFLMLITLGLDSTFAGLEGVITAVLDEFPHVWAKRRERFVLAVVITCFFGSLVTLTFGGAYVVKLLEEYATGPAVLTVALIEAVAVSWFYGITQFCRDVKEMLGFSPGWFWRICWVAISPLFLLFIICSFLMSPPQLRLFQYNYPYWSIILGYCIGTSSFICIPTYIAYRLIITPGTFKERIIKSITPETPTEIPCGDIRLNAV
Outline: (§1)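 Scraped HEK293 cells expressing hSERT or hDAT in Krebs-HEPES, preincubated 10 min at 25 °C with test compound. Uptake started with [3H]serotonin or [3H]dopamine (20 nM final), stopped after 10 min by filtration on PEI-soaked GF/C filters.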

[3] = Ratio of the IC50 value of Mazindol to that of the compound.; assay type: functional
[4] = biological target: Sodium-dependent dopamine transporter (Rattus norvegicus) (UniProt P23977); experiment: Ability to displace [3H]WIN-35428 from Dopamine Transporter of rat striatal membrane at a concentration of 10 E-6 M
Sodium-dependent dopamine transporter (Rattus norvegicus), sequence (P23977 whole entry): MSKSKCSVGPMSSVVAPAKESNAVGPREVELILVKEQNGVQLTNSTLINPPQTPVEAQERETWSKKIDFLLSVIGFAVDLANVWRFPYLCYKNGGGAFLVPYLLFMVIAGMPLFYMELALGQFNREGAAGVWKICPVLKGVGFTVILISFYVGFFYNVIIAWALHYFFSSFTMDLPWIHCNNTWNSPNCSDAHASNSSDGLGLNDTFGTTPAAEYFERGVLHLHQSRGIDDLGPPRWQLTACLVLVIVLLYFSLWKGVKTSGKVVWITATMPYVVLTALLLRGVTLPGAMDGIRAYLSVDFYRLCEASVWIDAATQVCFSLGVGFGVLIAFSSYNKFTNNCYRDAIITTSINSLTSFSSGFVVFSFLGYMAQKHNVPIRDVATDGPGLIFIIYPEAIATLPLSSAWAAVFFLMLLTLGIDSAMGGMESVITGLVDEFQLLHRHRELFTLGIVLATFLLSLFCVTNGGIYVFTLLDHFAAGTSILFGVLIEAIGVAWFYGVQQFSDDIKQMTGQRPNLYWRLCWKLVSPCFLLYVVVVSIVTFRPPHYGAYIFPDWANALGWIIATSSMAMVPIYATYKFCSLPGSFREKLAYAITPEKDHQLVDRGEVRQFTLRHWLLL

[5] = biological target: Monoamine transporters; Norepinephrine & dopamine (Homo sapiens) (UniProt Q01959+P23975); experiment: Selectivity ratio as ratio of IC50 value against NET to that of DAT; assay type: protein assay
Monoamine transporters; Norepinephrine & dopamine (Homo sapiens), sequence (P23975 whole entry, looked up): as the sequence (P23975 whole entry) above
Monoamine transporters; Norepinephrine & dopamine (Homo sapiens), sequence (Q01959 whole entry, looked up): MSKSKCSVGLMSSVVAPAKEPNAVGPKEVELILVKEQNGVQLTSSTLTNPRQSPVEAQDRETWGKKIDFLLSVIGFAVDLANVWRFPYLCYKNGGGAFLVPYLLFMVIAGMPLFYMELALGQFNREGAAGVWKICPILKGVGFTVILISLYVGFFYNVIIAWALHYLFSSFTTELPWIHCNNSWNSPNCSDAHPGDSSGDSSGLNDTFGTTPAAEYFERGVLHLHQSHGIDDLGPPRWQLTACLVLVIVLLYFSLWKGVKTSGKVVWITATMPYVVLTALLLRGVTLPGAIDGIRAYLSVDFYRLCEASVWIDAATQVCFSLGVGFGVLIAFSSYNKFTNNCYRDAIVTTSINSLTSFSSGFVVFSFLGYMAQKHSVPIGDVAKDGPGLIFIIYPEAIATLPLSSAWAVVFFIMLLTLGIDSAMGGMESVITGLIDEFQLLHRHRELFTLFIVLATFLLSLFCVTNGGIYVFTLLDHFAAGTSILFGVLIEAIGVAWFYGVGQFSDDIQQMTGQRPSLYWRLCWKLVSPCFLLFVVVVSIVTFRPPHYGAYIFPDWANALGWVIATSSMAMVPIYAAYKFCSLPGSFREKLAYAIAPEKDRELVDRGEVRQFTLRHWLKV

[6] = Discrimination ratio against DAT as ratio of IC50 to that of Ki uptake to DAT.; assay type: functional
[7] = biological target: T1, Sodium-dependent noradrenaline transporter; experiment: Displacement of [125I]RTI-55 from human Norepinephrine transporter expressed in HEK cells; assay type: cell-based, HEK293
[8] = Discrimination ratio against NET as ratio of IC50 to that of Ki uptake to NET.; assay type: functional
[9] = biological target: T2, Sodium-dependent serotonin transporter; experiment: Displacement of [125I]- RTI-55 from Serotonin transporter expressed in HEK cells; assay type: cell-based, HEK293
Outline: (§2)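 Membranes from HEK293 cells expressing hDAT, hSERT or hNET (10–15 μg protein) preincubated 10 min with test compound in Krebs-HEPES pH 7.4. Two or three experiments in duplicate; IC50 converted to Ki by Cheng-Prusoff.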

[10] = biological target: T3, Sodium-dependent dopamine transporter (Homo sapiens, UniProt Q01959); experiment: Displacement of [125I]- RTI-55 from Dopamine transporter expressed in HEK cells; assay type: cell-based, HEK293; outline: as §2
T3 sequence (Q01959 whole entry): as the sequence (Q01959 whole entry, looked up) above

[11] = biological target: T3, Sodium-dependent dopamine transporter; experiment: Inhibition of dopamine uptake in HEK cells expressing human dopamine transporter (hDAT); assay type: functional, cell-based, HEK293; outline: as §1
[12] = biological target: Monoamine transporters; serotonin & dopamine (Homo sapiens) (UniProt P31645+Q01959); experiment: Selectivity ratio as ratio of IC50 value against SERT to that of DAT; assay type: protein assay
Monoamine transporters; serotonin & dopamine (Homo sapiens), sequence (P31645 whole entry, looked up): as the sequence (P31645 whole entry) above
Monoamine transporters; serotonin & dopamine (Homo sapiens), sequence (Q01959 whole entry, looked up): as the sequence (Q01959 whole entry, looked up) above

[13] = Discrimination ratio against SERT as ratio of IC50 to that of Ki uptake to SERT.; assay type: functional
[14] = biological target: Sodium-dependent dopamine transporter (Rattus norvegicus, UniProt P23977); experiment: Ability to displace [3H]WIN-35428 from Dopamine Transporter of rat striatal membrane
Sodium-dependent dopamine transporter (Rattus norvegicus, UniProt P23977), sequence (P23977 whole entry): as the sequence (P23977 whole entry) above
Outline: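 Rat striatum (male Sprague-Dawley, 200-225 g) homogenised in ice-cold sucrose phosphate buffer pH 7.4, washed, resuspended at 10 mg/mL. Filtration on PEI-soaked GF/B filters, scintillation counting. Four experiments in triplicate.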

[15] = biological target: T1, Sodium-dependent noradrenaline transporter; experiment: Ability to displace [125I]- RTI-55 binding at the Norepinephrine transporter site on HEK cells expressing cDNA for the human transporter (hNET); assay type: cell-based, HEK293
Outline: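 Membranes from HEK293 cells expressing hDAT, hSERT or hNET (10–15 μg protein) preincubated 10 min with test compound in Krebs-HEPES pH 7.4. Then 40–80 pM [125I]RTI-55 added, 90 min at 25 °C, GF/C filtration. […] Two or three experiments in duplicate; IC50 converted to Ki by Cheng-Prusoff.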

[16] = biological target: T3, Sodium-dependent dopamine transporter; experiment: Ability to block the uptake of […] at the Dopamine transporter of HEK cells expressing cDNA for the human transporter (hDAT); assay type: functional, cell-based, HEK293

OC1(c2ccc(Cl)cc2)c2ccccc2C2=NCCN21 (stereo not given) [MAZINDOL]
pIC50 [1]: 8.31 | pIC50 [2]: 7.03

OC1(c2ccc(-c3ccccc3)cc2)c2ccccc2C2=NCCN21 (stereo not given)
Ratio [3]: < 0.002 | inhibition [4]: 14.1%

OC1(c2ccncc2)c2ccccc2C2=NCCN21 (stereo not given)
Ratio [3]: 0.1

Oc1ccc(C2(O)c3ccccc3C3=NCCCN32)cc1 (stereo not given)
Ratio [3]: 2.4 | Ratio [5]: 4.4 | Ratio [6]: 0.7 | pIC50 [1]: 8.72 | pIC50 [2]: 7.22 | pKi [7]: 6.42 | Ratio [8]: 0.005 | pKi [9]: 7.11 | pKi [10]: 7.06 | pIC50 [11]: 7.23 | Ratio [12]: 0.9 | Ratio [13]: 0.8

COc1ccc(C2(O)c3ccccc3C3=NCCCN32)cc1OC (stereo not given)
Ratio [3]: 0.1

OC1(c2ccc(Cl)cc2)c2ccccc2C2=NCCCN21 (stereo not given)
Ratio [3]: 8.1 and 10.1 | Ratio [5]: 10.6 | Ratio [6]: 2.2 | pIC50 [1]: 8.31 | pIC50 [2]: 7.28 | Ratio [8]: 2.2 | pIC50 [11]: 8.43 | Ratio [12]: 23 | Ratio [13]: 1.4

OC1(c2ccc(C(F)(F)F)cc2)c2ccccc2C2=NCCN21 (stereo not given)
Ratio [3]: 0.03

OC1(c2ccccc2)c2c(Cl)cccc2C2=NCCN21 (stereo not given)
Ratio [3]: 0.1

OC1(c2cccc(C(F)(F)F)c2)c2ccccc2C2=NCCN21 (stereo not given)
Ratio [3]: 0.04

Cc1cc(C)c2c(c1)C1=NCCN1C2(O)c1ccc(Cl)cc1 (stereo not given)
Ratio [3]: 0.6

COC(=O)c1ccc(C2(O)c3ccccc3C3=NCCN32)cc1 (stereo not given)
Ratio [3]: 0.002

C=CCOc1cccc(C2(O)c3ccccc3C3=NCCCN32)c1 (stereo not given)
Ratio [3]: 0.2 | pIC50 [14]: 6.66

COc1ccc(C2(O)c3ccccc3C3=NCCCN32)cc1 (stereo not given)
Ratio [3]: 3.2 | Ratio [5]: 2.3 | Ratio [6]: 0.8 | pIC50 [1]: 8.39 | pIC50 [2]: 7.03 | pKi [7]: 7.08 | Ratio [8]: 0.05 | pKi [9]: 7.25 | pKi [10]: 7.44 | pIC50 [11]: 7.52 | Ratio [12]: 1.5 | Ratio [13]: 1.7

OC1(c2ccc(Cl)cc2)c2c(ccc3c2OCO3)C2=NCCN21 (stereo not given)
Ratio [3]: 0.1

C=CCOc1ccc(C2(O)c3ccccc3C3=NCCCN32)cc1 (stereo not given)
Ratio [3]: 0.1

OC1(c2ccc(Cl)cc2)c2cc(Cl)c(Cl)cc2C2=NCCN21 (stereo not given)
Ratio [3]: 0.6 | Ratio [5]: 38 | Ratio [6]: 5.7 | pIC50 [1]: 8.00 | pIC50 [2]: 6.35 | pKi [7]: 7.40 | Ratio [8]: 0.3 | pKi [9]: 5.87 | pKi [10]: 8.98 | pIC50 [11]: 8.22 | Ratio [12]: 1280 | Ratio [13]: 0.3

Clc1ccc(C2c3ccccc3C3=NCCN32)cc1 (stereo not given)
Ratio [3]: 1.4 | pIC50 [1]: 8.16 | pIC50 [2]: 7.82 | pKi [7]: 6.77 | pKi [9]: 7.59 | pKi [10]: 7.64 | pIC50 [11]: 8.22

COCC1(c2ccc(Cl)cc2)c2ccccc2C2=NCCCN21 (stereo not given)
Ratio [3]: < 0.002

OC1(c2cccnc2)c2ccccc2C2=NCCN21 (stereo not given)
Ratio [3]: 0.013

OC1(c2ccc3c(c2)OCO3)c2ccccc2C2=NCCCN21 (stereo not given)
Ratio [5]: 3.5 | Ratio [6]: 0.8 | pIC50 [1]: 9.21 | pKi [15]: 8.06 | pIC50 [2]: 7.08 | pIC50 [14]: 8.71 | Ratio [8]: 0.07 | pKi [9]: 7.59 | pKi [10]: 8.59 | Ratio [12]: 10 | Ratio [13]: 3.2 | pIC50 [16]: 8.66

OC1(c2ccc(Cl)cc2)c2cccc(F)c2C2=NCCN21 (stereo not given)
Ratio [3]: 3.5 | Ratio [5]: 0.04 | Ratio [6]: 4 | pIC50 [1]: 8.30 | pIC50 [2]: 6.89 | pKi [7]: 9.05 | Ratio [8]: 5.6 | pKi [9]: 7.42 | pKi [10]: 7.64 | pIC50 [11]: 7.04 | Ratio [12]: 1.65 | Ratio [13]: 3.4

COc1ccc(C2(O)c3ccccc3C3=NCCN32)cc1OC (stereo not given)
Ratio [3]: 0.001

OC1(c2ccc(Cl)cc2)c2cccc(-c3ccccc3)c2C2=NCCN21 (stereo not given)
Ratio [3]: 0.1

COc1cc(C2(O)c3ccccc3C3=NCCN32)cc(OC)c1OC (stereo not given)
Ratio [3]: < 0.002

COc1cccc2c1C(O)(c1ccc(Cl)cc1)N1CCN=C21 (stereo not given)
Ratio [3]: 0.6 | Ratio [5]: 2.2 | Ratio [6]: 5.8 | pIC50 [1]: 8.76 | pIC50 [2]: 5.44 | pKi [7]: 7.64 | Ratio [8]: 0.07 | pKi [9]: 5.70 | pKi [10]: 7.99 | pIC50 [11]: 7.22 | Ratio [12]: 193 | Ratio [13]: 1.8

OC1(c2ccc3c(c2)OCCO3)c2ccccc2C2=NCCN21 (stereo not given)
Ratio [3]: 0.03

COc1cccc2c1C1=NCCN1C2(O)c1ccc(Cl)cc1 (stereo not given)
Ratio [3]: 9 | Ratio [5]: 2.3 | Ratio [6]: 14.5 | pIC50 [1]: 8.33 | pIC50 [2]: 6.55 | pKi [7]: 8.17 | Ratio [8]: 0.7 | pKi [9]: 6.06 | pKi [10]: 8.54 | pIC50 [11]: 7.38 | Ratio [12]: 300 | Ratio [13]: 0.3

CN(C)Cc1ccc(C2(O)c3ccccc3C3=NCCN32)cc1 (stereo not given)
Ratio [3]: 0.003

CC1(c2ccc(Cl)cc2)c2ccccc2C2=NCCCN21 (stereo not given)
Ratio [3]: 0.3

OC1(c2ccccc2)c2cc(Cl)ccc2C2=NCCN21 (stereo not given)
Ratio [3]: 0.1

OC1(c2ccc(OCc3ccccc3)cc2)c2ccccc2C2=NCCCN21 (stereo not given)
Ratio [3]: 0.1

Cc1ccc(C2(O)c3ccccc3C3=NCCN32)cc1 (stereo not given)
Ratio [3]: 0.1

OC1(c2ccc3c(c2)OCO3)c2ccccc2C2=NCCN21 (stereo not given)
Ratio [3]: 0.4

OC1(c2ccccc2)c2ccccc2C2=NCCN21 (stereo not given)
Ratio [3]: 0.1 | Ratio [5]: 0.1 | Ratio [6]: 0.7 | pIC50 [1]: 8.55 | pIC50 [2]: 5.67 | pKi [7]: 7.00 | Ratio [8]: 0.03 | pKi [9]: 5.75 | pKi [10]: 5.97 | pIC50 [11]: 6.14 | Ratio [12]: 1.6 | Ratio [13]: 1.2

COC1(c2ccc(Cl)cc2)c2ccccc2C2=NCCN21 (stereo not given)
Ratio [3]: 0.008 | pIC50 [14]: 6.00

COc1ccc2c(c1)C(O)(c1ccc(Cl)cc1)N1CCN=C21 (stereo not given)
Ratio [3]: 3.2 | Ratio [5]: 3.9 | Ratio [6]: 2.8 | pIC50 [1]: 8.84 | pIC50 [2]: 5.71 | pKi [7]: 7.64 | Ratio [8]: 0.06 | pKi [9]: 5.99 | pKi [10]: 8.22 | pIC50 [11]: 7.78 | Ratio [12]: 172 | Ratio [13]: 1.9

COc1ccc(C2(O)c3ccccc3C3=NCCN32)cc1 (stereo not given)
Ratio [3]: 0.4

OC1(c2ccccn2)c2ccccc2C2=NCCN21 (stereo not given)
Ratio [3]: < 0.002
